Experimental data from ChEMBL document CHEMBL1123589, “Phenylpiperazine-based radiopharmaceuticals for brain imaging. 3. Synthesis and evaluation of radioiodinated 1-alkyl-4-phenylpiperazines” (J Med Chem, 1987).
Where “and” joins values, the source holds several entries; their conditions need not be identical. Equal entries are not always repeated.

Legend:
Conditions in all cases: in vivo
Rattus norvegicus [1] = assay: The biodistribution of the [125I]-labeled compound in rats after intravenous injection was evaluated in liver at 0.25 hr; value ranges from 0.27-0.39 (ID.kg/g); type: ADME, organism-based
In short: (§1)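 Male Sprague-Dawley rats (250–300 g), under ether anesthesia, given 10–15 μCi of the NCA ¹²⁵I-labeled agent iv in 0.1 mL saline. Groups of N = 3 were killed at 0.25, 1 or 4 h. Blood and tissues were removed, weighed and counted in a γ-well scintillation counter. Values are mean % ID·kg/g (range).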

Rattus norvegicus [2] = assay: The biodistribution of the [125I]-labeled compound in rats after intravenous injection was evaluated in blood at 1.00 hrs (ID.kg/g); type: ADME, organism-based
In short: (§2)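 Male Sprague-Dawley rats (250–300 g) under ether anesthesia were given an iv injection of no-carrier-added 125I-labelled agent (10–15 μCi in 0.1 mL saline). The agent was iodinated with chloramine-T in acetate buffer and purified by C-18 HPLC. Groups of N = 3 were killed at 0.25, 1 and 4 h. Blood and tissues were weighed and γ-counted. Values are % ID·kg/g, mean (range).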

Rattus norvegicus [3] = assay: The biodistribution of the [125I]-labeled compound in rats after intravenous injection was evaluated in thyroid at 1.00 hrs; value ranges from 1.69-2.41 (ID.kg/g); type: ADME, organism-based, Thyroid gland
In short: (§3)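 Male Sprague-Dawley rats (250–300 g) under ether anesthesia given iv 0.1 mL saline containing 10–15 μCi of NCA ¹²⁵I-labeled agent (chloramine-T iodination, HPLC-purified). Groups of 3 killed at 0.25, 1 and 4 h. Blood and tissues excised, weighed and γ-counted. Values are mean (range) of % injected dose × body mass (kg) per gram of tissue.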

Rattus norvegicus [4] = assay: The biodistribution of the [125I]-labeled compound in rats after intravenous injection was evaluated in thyroid at 0.25 hrs; value ranges from 3.39-4.05 (ID.kg/g); type: ADME, organism-based, Thyroid gland; in short: as §3
Rattus norvegicus [5] = assay: The biodistribution of the [125I]-labeled compound in rats after intravenous injection was evaluated in brain at 1.00 hrs (ID.kg/g); type: ADME, organism-based; in short: as §2
Rattus norvegicus [6] = assay: The biodistribution of the [125I]-labeled compound in rats after intravenous injection was evaluated in liver at 1.00 hrs; value ranges from 0.19-0.24 (ID.kg/g); type: ADME, organism-based; in short: as §1
Rattus norvegicus [7] = assay: The biodistribution of the [125I]-labeled compound in rats after intravenous injection was evaluated in lung at 0.25 hrs; value ranges from 0.81-1.16 (ID.kg/g); type: ADME, organism-based; in short: as §1
Rattus norvegicus [8] = assay: The biodistribution of the [125I]-labeled compound in rats after intravenous injection was evaluated in adrenal at 0.25 hrs; value ranges from 1.43-1.71 (ID.kg/g); type: ADME, organism-based; in short: as §2
Rattus norvegicus [9] = assay: The biodistribution of the [125I]-labeled compound in rats after intravenous injection was evaluated in blood at 4.00 hrs (ID.kg/g); type: ADME, organism-based; in short: as §2
Rattus norvegicus [10] = assay: The biodistribution of the [125I]-labeled compound in rats after intravenous injection was evaluated in adrenal at 1.00 hrs; value ranges from 0.80-1.14 (ID.kg/g); type: ADME, organism-based; in short: as §2
Canis familiaris [11] = assay: The biodistribution of the [131I]-labeled compound in dog (mass= 5.7 kg), 2 hr after intravenous injection was evaluated in kidney (ID.kg/g); type: ADME, organism-based, Canis lupus familiaris
In short: (§4)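 One female dog (5.7 kg) premedicated im with acepromazine maleate, then anesthetized iv with sodium nembutal/saline (1:1). Given 1.0 mCi iv of ¹³¹I-labeled agent. Killed 2 h post-dose with iv nembutal. Tissues excised, weighed and counted; blood, fat and muscle masses estimated as 7.5%, 27.5% and 40% of body weight. Expressed as % ID/organ and % ID·kg/g.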

Rattus norvegicus [12] = assay: The biodistribution of the [125I]-labeled compound in rats after intravenous injection was evaluated in fat at 4.00 hrs (ID.kg/g); type: ADME, organism-based, Adipose tissue; in short: as §2
Canis familiaris [13] = assay: The biodistribution of the [131I]-labeled compound in dog (mass= 5.7 kg), 2 hr after intravenous injection was evaluated in heart; type: ADME, organism-based, Canis lupus familiaris; in short: as §4
Canis familiaris [14] = assay: The biodistribution of the [131I]-labeled compound in dog (mass= 5.7 kg), 2 hr after intravenous injection was evaluated in adrenal (ID.kg/g); type: ADME, organism-based, Canis lupus familiaris; in short: as §4
Rattus norvegicus [15] = assay: The biodistribution of the [125I]-labeled compound in rats after intravenous injection was evaluated in heart at 0.25 hrs; value ranges from 0.26-0.32 (ID.kg/g); type: ADME, organism-based; in short: as §2

What does the source list for `CCCCN1CCN(c2ccc(I)cc2)CC1`?
Biodistribution (Rattus norvegicus [1]): 0.39%; Biodistribution (Rattus norvegicus [2]): 0.01 % ID·kg/g; Biodistribution (Rattus norvegicus [3]): 2.41%; Biodistribution (Rattus norvegicus [4]): 4.05%; Biodistribution (Rattus norvegicus [5]): 0.28%; Biodistribution (Rattus norvegicus [6]): 0.24%; Biodistribution (Rattus norvegicus [7]): 1.16%; Biodistribution (Rattus norvegicus [8]): 1.71%; Biodistribution (Rattus norvegicus [9]): 0.01 % ID·kg/g; Biodistribution (Rattus norvegicus [10]): 1.14%; Biodistribution (Canis familiaris [11]): 0.182%; Biodistribution (Rattus norvegicus [12]): 0.02%; Biodistribution (Canis familiaris [13]): 0.182%; Biodistribution (Canis familiaris [14]): 0.121% and 0.633%; Biodistribution (Rattus norvegicus [15]): 0.32%
